In ChEMBL document CHEMBL1764957, “Inhibitors and promoters of tubulin polymerization: synthesis and biological evaluation of chalcones and related dienones as potential anticancer agents” (Bioorg Med Chem, 2011):
Calls of active or inactive are those of the source. The calls are words filed in the database; no cut-off is given here.

Tests used:
NCI-H69 = assay: Cytotoxicity against human NCI-H69 cells after 72 hrs by fluorometric assay; assay type: functional, cell-based; settings: NCI-H69, 72 h
Procedure, shortened: (§1)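 Fluorometric microculture cytotoxicity assay (FMCA). Cell suspensions (10,000–20,000 cells per mL) were exposed at 37 °C for 72 h to six concentrations from 0.016 to 50, added from DMSO stocks (at most 1% DMSO final). Cells were washed with PBS and given fluorescein diacetate (10 µg/mL). Fluorescence at 485/520 nm was read after 40 min. Survival index is relative to untreated wells. Duplicate wells, experiment repeated twice.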

ACHN = assay: Cytotoxicity against human ACHN cells after 72 hrs by fluorometric assay; assay type: functional, cell-based; procedure, shortened: as §1
Tubulin (Sus scrofa) [1] = biological target: T1, Tubulin (Sus scrofa) (UniProt P02554+P02550); assay: Inhibition of pig tubulin polymerization at 25 uM; assay type: protein assay
Procedure, shortened: (§2)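 Kit assay with porcine tubulin, standard protocol, read by fluorescent reporter enhancement. Test substances were dissolved in DMSO and run at 5 and 25. Docetaxel (stabilizing control) and vincristine (destabilizing control) were diluted in PBS and used at 3. The experiment was run twice and mean values were reported.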

U-937/GTB = assay: Cytotoxicity against human U937/GTB cells after 72 hrs by fluorometric assay; assay type: functional, cell-based; procedure, shortened: as §1
RPMI-8226 = assay: Cytotoxicity against human RPMI8226 cells after 72 hrs by fluorometric assay; assay type: functional, cell-based; settings: RPMI-8226, 72 h; procedure, shortened: as §1
H69AR = assay: Cytotoxicity against human H69AR cells after 72 hrs by fluorometric assay; assay type: functional, cell-based; procedure, shortened: as §1
[2] = Cytotoxicity against human 8226/DOX40 cells after 72 hrs by fluorometric assay; assay type: functional, cell-based; procedure, shortened: as §1
[3] = Cytotoxicity against human 8226/LR-5 cells after 72 hrs by fluorometric assay; assay type: functional, cell-based; procedure, shortened: as §1
CCRF-CEM = assay: Cytotoxicity against human CCRF-CEM cells after 72 hrs by fluorometric assay; assay type: functional, cell-based; procedure, shortened: as §1
[4] = Cytotoxicity against human vincristine-resistant […] cells after 72 hrs by fluorometric assay; assay type: functional, cell-based; procedure, shortened: as §1
[5] = Cytotoxicity against human CEM/VM1 cells after 72 hrs by fluorometric assay; assay type: functional, cell-based; settings: CEM-VM1, 72 h; procedure, shortened: as §1
Tubulin (Sus scrofa) [6] = biological target: T1, Tubulin (Sus scrofa); assay: Effect on pig tubulin polymerization assessed as microtubule stabilization at 3 uM; assay type: protein assay; procedure, shortened: as §2
Tubulin (Sus scrofa) [7] = biological target: T1, Tubulin (Sus scrofa); assay: Inhibition of pig tubulin polymerization at 3 uM; assay type: protein assay; procedure, shortened: as §2
Tubulin (Sus scrofa) [8] = biological target: T1, Tubulin (Sus scrofa); assay: Effect on pig tubulin polymerization assessed as microtubule stabilization at 25 uM; assay type: protein assay; procedure, shortened: as §2
[9] = Homo sapiens, H69AR, 72 h, read-out: IC50

T1 sequence (P02550 whole entry, looked up): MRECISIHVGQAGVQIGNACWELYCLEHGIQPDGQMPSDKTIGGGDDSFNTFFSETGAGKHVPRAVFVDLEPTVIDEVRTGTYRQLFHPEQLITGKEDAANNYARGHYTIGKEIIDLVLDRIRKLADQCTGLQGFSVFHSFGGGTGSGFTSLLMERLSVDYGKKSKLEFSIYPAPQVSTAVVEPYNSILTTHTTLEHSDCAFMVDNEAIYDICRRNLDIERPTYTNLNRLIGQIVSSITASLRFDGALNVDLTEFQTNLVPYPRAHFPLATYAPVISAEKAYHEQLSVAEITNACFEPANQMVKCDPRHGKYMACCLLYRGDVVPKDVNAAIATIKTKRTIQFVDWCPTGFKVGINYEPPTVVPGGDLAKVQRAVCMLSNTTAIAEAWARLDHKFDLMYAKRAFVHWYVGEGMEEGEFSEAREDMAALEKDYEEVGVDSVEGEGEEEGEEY
T1 sequence (P02554 whole entry, looked up): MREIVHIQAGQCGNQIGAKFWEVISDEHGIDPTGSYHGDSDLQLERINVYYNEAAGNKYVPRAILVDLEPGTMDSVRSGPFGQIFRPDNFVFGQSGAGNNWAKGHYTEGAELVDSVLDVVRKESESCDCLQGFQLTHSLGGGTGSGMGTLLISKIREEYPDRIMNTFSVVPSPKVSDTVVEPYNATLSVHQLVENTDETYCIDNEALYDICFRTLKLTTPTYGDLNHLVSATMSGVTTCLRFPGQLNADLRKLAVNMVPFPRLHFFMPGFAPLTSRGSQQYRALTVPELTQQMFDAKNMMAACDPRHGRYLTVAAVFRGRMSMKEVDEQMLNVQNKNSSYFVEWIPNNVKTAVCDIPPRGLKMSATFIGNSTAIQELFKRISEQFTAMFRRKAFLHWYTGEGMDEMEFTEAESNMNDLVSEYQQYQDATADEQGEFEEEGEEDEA

Row | inhibition (Tubulin (Sus scrofa) [1]) | Activity (Tubulin (Sus scrofa) [6]) | inhibition (Tubulin (Sus scrofa) [7]) | Activity (Tubulin (Sus scrofa) [8]) | SMILES | IC50 (NCI-H69) | IC50 (ACHN) | IC50 (U-937/GTB) | IC50 (RPMI-8226) | IC50 (H69AR; [9]) | IC50 [2] | IC50 [3] | IC50 (CCRF-CEM) | IC50 [4] | IC50 [5] | IC50 (H69AR; h69ar)
1 | Active | – | – | – | CCN(CC)c1ccc(/C=C/C(=O)c2cc(Cl)cc(Br)c2O)cc1 | 5.2 µM | 164 µM | 9.3 µM | 29.4 µM | 24.5 µM | 9.7 µM | 9.4 µM | 14.8 µM | 8.8 µM | 14.5 µM | –
2 | – | Active | – | – | CC(=O)O[C@@]12CO[C@@H]1C[C@H](O)[C@@]1(C)C(=O)[C@H](O)C3=C(C)[C@@H](OC(=O)[C@H](O)[C@@H](NC(=O)OC(C)(C)C)c4ccccc4)C[C@@](O)([C@@H](OC(=O)c4ccccc4)[C@H]21)C3(C)C | – | – | – | – | – | – | – | – | – | – | –
3 | Active | – | – | – | O=C(/C=C/c1cccs1)c1cc(Cl)cc(Br)c1O | 20 µM | 44.2 µM | 42.5 µM | 79 µM | 56.1 µM | 26.5 µM | 23.3 µM | 152 µM | 32.6 µM | 48.9 µM | –
4 | Active | – | – | – | O=C(/C=C/C=C/c1ccccc1)c1cc(Cl)cc(Br)c1O | 19.9 µM | 93 µM | 36.6 µM | 48.8 µM | – | 14.2 µM | 23.4 µM | 129 µM | 31.7 µM | 48.6 µM | Non-toxic
5 | inactive | – | – | – | COc1ccc(/C=C/C(=O)c2cc(Cl)cc(Br)c2O)cc1 | 16.4 µM | 49.4 µM | 45 µM | 80 µM | 42.6 µM | 16.9 µM | 46 µM | 111 µM | 77 µM | 45.8 µM | –
6 | – | – | Active | – | CC[C@]1(O)C[C@H]2CN(CCc3c([nH]c4ccccc34)[C@@](C(=O)OC)(c3cc4c(cc3OC)N(C=O)[C@H]3[C@@](O)(C(=O)OC)[C@H](OC(C)=O)[C@]5(CC)C=CCN6CC[C@]43[C@@H]65)C2)C1 | – | – | – | – | – | – | – | – | – | – | –
7 | – | – | – | Active | O=C(/C=C/C=C/c1cn(Cc2ccccc2)c2ccccc12)c1cc(Cl)cc(Br)c1O | 11.1 µM | 17 µM | 49 µM | 119 µM | 48.5 µM | 42.3 µM | 70 µM | 280 µM | 54 µM | 89 µM | –
8 | inactive | – | – | – | O=C(/C=C(\O)c1cc(Cl)cc(Br)c1O)/C=C/c1ccccc1 | 9.4 µM | 37.8 µM | 18.1 µM | 27.9 µM | 25.5 µM | 19.1 µM | 33.5 µM | 34.1 µM | 23.9 µM | 24.1 µM | –
9 | Active | – | – | – | O=C(/C=C/c1ccccc1)c1cc(Cl)cc(Br)c1O | 10.3 µM | 48.9 µM | 20 µM | 18.7 µM | 26.4 µM | 12.4 µM | 13.2 µM | 37.6 µM | 24.2 µM | 22.3 µM | –
10 | inactive | – | – | – | O=C(/C=C/c1ccc(C(F)(F)F)cc1)c1cc(Cl)cc(Br)c1O | 11.5 µM | 49.4 µM | 14.9 µM | 20.8 µM | 33.2 µM | 22.5 µM | 22.3 µM | 15.4 µM | 24.4 µM | 31.1 µM | –
11 | Active | – | – | – | CCN(CC)c1ccc(/C=C/C(=O)c2cc(Br)cc(Br)c2O)cc1 | 7.1 µM | 69 µM | 8.2 µM | 26.1 µM | 38.8 µM | 7.7 µM | 9.9 µM | 20.1 µM | 9.6 µM | 13.1 µM | –
